Experimental data from ChEMBL document CHEMBL1649142, “Relationship between susceptibility to daptomycin in vitro and activity in vivo in a rabbit model of aortic valve endocarditis” (Antimicrob Agents Chemother, 2009).
Converted amounts (≈) assume the structure as drawn.

Key:
Staphylococcus aureus [1] = experiment: Antimicrobial activity against Staphylococcus aureus A0.5 infected in New Zealand rabbit aortic valve endocarditis model assessed as bacterial count in spleen at 18 mg/kg/day, iv for 4 days (reference value: 5.7+/-0.7 log10 CFU/g); assay type: functional
Staphylococcus aureus [2] = experiment: Antimicrobial activity against Staphylococcus aureus B2.0 infected in New Zealand rabbit aortic valve endocarditis model assessed as bacterial count in endocardial vegetation at 18 mg/kg/day, iv for 4 days (reference value: 7.3+/-1.0 log10 CFU/g); assay type: functional, Aorta
[3] = Half life in New Zealand rabbit at 12 mg/kg/day, iv […] by HPLC; assay type: ADME, organism-based, Oryctolagus cuniculus; set-up: route intravenous; details: in vivo
In short: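 Uninfected New Zealand White rabbits (n = 3 per group) were dosed once by IV bolus. Plasma was collected at 0.25, 0.5, 1, 2, 4 and 6 h and measured by validated HPLC. Half-life was obtained by noncompartmental analysis, with kel taken from the slope of the terminal log concentration-time curve.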

Staphylococcus aureus [4] = experiment: Antimicrobial activity against Staphylococcus aureus A0.5/B2.0 infected in New Zealand rabbit dual-infection aortic valve endocarditis model assessed as bacterial count in kidney at 12 mg/kg/day, iv for 4 days (reference value: 6.3+/-1.0 log10 CFU/g); assay type: functional
Staphylococcus aureus [5] = experiment: Antimicrobial activity against rifampin-resistant Staphylococcus aureus B; assay type: functional
Staphylococcus aureus [6] = experiment: Antimicrobial activity against Staphylococcus aureus B2.0 infected in New Zealand rabbit aortic valve endocarditis model assessed as bacterial count in kidney at 18 mg/kg/day, iv for 4 days (reference value: 5.1+/-0.6 log10 CFU/g); assay type: functional
Staphylococcus aureus [7] = experiment: Antimicrobial activity against Staphylococcus aureus B2.0 infected in New Zealand rabbit aortic valve endocarditis model assessed as bacterial count in spleen at 18 mg/kg/day, iv for 4 days (reference value: 5.4+/-0.2 log10 CFU/g); assay type: functional
Staphylococcus aureus [8] = experiment: Antimicrobial activity against Staphylococcus aureus B2.0 infected in New Zealand rabbit aortic valve endocarditis model assessed as bacterial count in endocardial vegetation at 12 mg/kg/day, iv for 4 days (reference value: 7.3+/-1.0 log10 CFU/g); assay type: functional, Aorta
Staphylococcus aureus [9] = experiment: Antimicrobial activity against Staphylococcus aureus B2.0 infected in New Zealand rabbit aortic valve endocarditis model assessed as bacterial count in spleen at 12 mg/kg/day, iv for 4 days (reference value: 5.4+/-0.2 log10 CFU/g); assay type: functional
Staphylococcus aureus [10] = experiment: Antimicrobial activity against Staphylococcus aureus B2.0 infected in New Zealand rabbit aortic valve endocarditis model assessed as bacterial count in kidney at 12 mg/kg/day, iv for 4 days (reference value: 5.1+/-0.6 log10 CFU/g); assay type: functional
Staphylococcus aureus [11] = experiment: Antimicrobial activity against Staphylococcus aureus A0.5/B2.0 infected in New Zealand rabbit dual-infection aortic valve endocarditis model assessed as bacterial count of strain B2.0 in spleen at 12 mg/kg/day, iv for 4 days (reference value: 627 log10 CFU); assay type: functional
Staphylococcus aureus [12] = experiment: Antimicrobial activity against Staphylococcus aureus A0.5 infected in New Zealand rabbit aortic valve endocarditis model assessed as bacterial count in endocardial vegetation at 18 mg/kg/day, iv for 4 days (reference value: 6.9+/-0.7 log10 CFU/g); assay type: functional
Staphylococcus aureus [13] = experiment: Antimicrobial activity against Staphylococcus aureus A0.5 infected in New Zealand rabbit aortic valve endocarditis model assessed as bacterial count in spleen at 18 mg/kg/day, iv for 4 days (reference value: 6.1+/-0.2 log10 CFU/g); assay type: functional
[14] = AUC in New Zealand rabbit at 18 mg/kg/day, iv for 4 days by HPLC; assay type: ADME, organism-based, Oryctolagus cuniculus; set-up: route intravenous; details: plasma
Staphylococcus aureus [15] = experiment: Antimicrobial activity against Staphylococcus aureus A0.5 infected in New Zealand rabbit aortic valve endocarditis model assessed as bacterial count in spleen at 12 mg/kg/day, iv for 4 days (reference value: 5.7+/-0.7 log10 CFU/g); assay type: functional
[16] = AUC in New Zealand rabbit at 12 mg/kg/day, iv for 4 days by HPLC; assay type: ADME, organism-based, Oryctolagus cuniculus; set-up: route intravenous; details: plasma
Staphylococcus aureus [17] = experiment: Antimicrobial activity against Staphylococcus aureus A0.5/B2.0 infected in New Zealand rabbit dual-infection aortic valve endocarditis model assessed as bacterial count in spleen at 12 mg/kg/day, iv for 4 days (reference value: 6.0+/-0.3 log10 CFU/g); assay type: functional
Staphylococcus aureus [18] = experiment: Antimicrobial activity against Staphylococcus aureus A0.5 infected in New Zealand rabbit aortic valve endocarditis model assessed as bacterial count in spleen at 12 mg/kg/day, iv for 4 days (reference value: 6.1+/-0.2 log10 CFU/g); assay type: functional
[19] = AUC in human at 10 mg/kg, iv by HPLC; assay type: ADME, organism-based; set-up: dose 10 mg/kg, route intravenous; details: plasma
Staphylococcus aureus [20] = experiment: Antimicrobial activity against Staphylococcus aureus A0.5/B2.0 infected in New Zealand rabbit dual-infection aortic valve endocarditis model assessed as bacterial count of strain A0.5 in spleen at 12 mg/kg/day, iv for 4 days (reference value: 333 log10 CFU); assay type: functional
Staphylococcus aureus [21] = experiment: Antimicrobial activity against rifampin-susceptible Staphylococcus aureus A by Etest
Staphylococcus aureus [22] = experiment: Antimicrobial activity against Staphylococcus aureus A0.5/B2.0 infected in New Zealand rabbit dual-infection aortic valve endocarditis model assessed as bacterial count of strain A0.5 in endocardial vegetation at 12 mg/kg/day, iv for 4 days (reference value: 280 log10 CFU); assay type: functional, Aorta
[23] = Cmax in New Zealand rabbit at 18 mg/kg/day, iv […] measured after 15 mins […] by HPLC; assay type: ADME, organism-based, Oryctolagus cuniculus; set-up: dose 18 mg/kg/day, route intravenous; details: in vivo
In short: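 A single IV bolus (1 to 2 min, marginal ear vein) was given to healthy New Zealand White rabbits, three per group. Plasma was drawn from 0.25 to 6 h and assayed by validated HPLC. The reported value is the mean plasma concentration 15 min after the end of infusion, not a multi-day steady-state peak.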

Staphylococcus aureus [24] = experiment: Antimicrobial activity against Staphylococcus aureus A0.5 infected in New Zealand rabbit aortic valve endocarditis model assessed as bacterial count in endocardial vegetation at 12 mg/kg/day, iv for 4 days (reference value: 6.9+/-0.7 log10 CFU/g); assay type: functional
[25] = AUC in human at 6 mg/kg, iv by HPLC; assay type: ADME, organism-based; set-up: dose 6 mg/kg, route intravenous; details: plasma
Staphylococcus aureus [26] = experiment: Antimicrobial activity against Staphylococcus aureus A0.5/B2.0 infected in New Zealand rabbit dual-infection aortic valve endocarditis model assessed as bacterial count in endocardial vegetation at 12 mg/kg/day, iv for 4 days (reference value: 7.8+/-0.4 log10 CFU/g); assay type: functional, Aorta
Staphylococcus aureus [27] = experiment: Antimicrobial activity against Staphylococcus aureus A0.5/B2.0 infected in New Zealand rabbit dual-infection aortic valve endocarditis model assessed as bacterial count of strain B2.0 in endocardial vegetation at 12 mg/kg/day, iv for 4 days (reference value: 320 log10 CFU); assay type: functional, Aorta
Staphylococcus aureus [28] = experiment: Antimicrobial activity against rifampin-susceptible Staphylococcus aureus A by broth dilution method

CCCCCCCCCC(=O)N[C@@H](Cc1c[nH]c2ccccc12)C(=O)N[C@H](CC(N)=O)C(=O)N[C@@H](CC(=O)O)C(=O)N[C@@H]1C(=O)NCC(=O)N[C@@H](CCCN)C(=O)N[C@@H](CC(=O)O)C(=O)N[C@H](C)C(=O)N[C@@H](CC(=O)O)C(=O)NCC(=O)N[C@H](CO)C(=O)N[C@@H]([C@H](C)CC(=O)O)C(=O)N[C@@H](CC(=O)c2ccccc2N)C(=O)O[C@@H]1C
log10CFU/g (Staphylococcus aureus [1]): 0 | log10CFU/g (Staphylococcus aureus [2]): 4.4 | half-life [3]: 5 h | log10CFU/g (Staphylococcus aureus [4]): 1.7 | MIC (Staphylococcus aureus [5]): 2 µg/mL (≈ 1.23 µM) | log10CFU/g (Staphylococcus aureus [6]): 2.5 | log10CFU/g (Staphylococcus aureus [7]): 2.3 | log10CFU/g (Staphylococcus aureus [8]): 6.3 | log10CFU/g (Staphylococcus aureus [9]): 3.2 | log10CFU/g (Staphylococcus aureus [10]): 2.1 | log10CFU/g (Staphylococcus aureus [11]): 0 | log10CFU/g (Staphylococcus aureus [12]): 0 | log10CFU/g (Staphylococcus aureus [13]): 0 | AUC at 96 h [14]: 965 µg·h/mL | log10CFU/g (Staphylococcus aureus [15]): 0 | AUC at 96 h [16]: 719 µg·h/mL | log10CFU/g (Staphylococcus aureus [17]): 2.3 | log10CFU/g (Staphylococcus aureus [18]): 0 | AUC [19]: 1040 µg·h/mL | log10CFU/g (Staphylococcus aureus [20]): 1 | MIC (Staphylococcus aureus [21]): 0.5 µg/mL (≈ 0.309 µM) | log10CFU/g (Staphylococcus aureus [22]): 2.3 | Cmax [23]: 149 µg/mL | log10CFU/g (Staphylococcus aureus [24]): 0 | AUC [25]: 632 µg·h/mL | log10CFU/g (Staphylococcus aureus [26]): 5.3 | log10CFU/g (Staphylococcus aureus [27]): 1.7 | MIC (Staphylococcus aureus [28]): 0.5 µg/mL (≈ 0.309 µM)
